Screens (PubChem BioAssay)
TRPC4 potent: TRPC4 (mouse) allosteric potentiation; Q9QUQ5; 0.42% of 310,000 active; AID 2227; HEK293 TRPC4beta/mu-opioid, DAMGO EC20, Fluo-4 Ca2+ flux; stronger effect = higher value; B-score at 10 µM;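 active = B-score of calcium response area above 5 SD of library B-scores, with initial fluorescence ratio within 5 SD of library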;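 also: B-score of integrated fluorescence ratio over time as area under calcium response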
TRPC6 activator: mouse TRPC6 channel activation | HEK293-TRPC6 membrane potential dye fluorescence; stronger effect = higher value | B-score at 10 µM | 0.13% of 310,000 active;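 active = B-score of the integrated fluorescence ratio above library mean plus 3 SD, and starting fluorescence ratio within library mean plus 5 SD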;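 also: higher score means more depolarization so channel activation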
Target sequence (Q61143 whole entry, looked up): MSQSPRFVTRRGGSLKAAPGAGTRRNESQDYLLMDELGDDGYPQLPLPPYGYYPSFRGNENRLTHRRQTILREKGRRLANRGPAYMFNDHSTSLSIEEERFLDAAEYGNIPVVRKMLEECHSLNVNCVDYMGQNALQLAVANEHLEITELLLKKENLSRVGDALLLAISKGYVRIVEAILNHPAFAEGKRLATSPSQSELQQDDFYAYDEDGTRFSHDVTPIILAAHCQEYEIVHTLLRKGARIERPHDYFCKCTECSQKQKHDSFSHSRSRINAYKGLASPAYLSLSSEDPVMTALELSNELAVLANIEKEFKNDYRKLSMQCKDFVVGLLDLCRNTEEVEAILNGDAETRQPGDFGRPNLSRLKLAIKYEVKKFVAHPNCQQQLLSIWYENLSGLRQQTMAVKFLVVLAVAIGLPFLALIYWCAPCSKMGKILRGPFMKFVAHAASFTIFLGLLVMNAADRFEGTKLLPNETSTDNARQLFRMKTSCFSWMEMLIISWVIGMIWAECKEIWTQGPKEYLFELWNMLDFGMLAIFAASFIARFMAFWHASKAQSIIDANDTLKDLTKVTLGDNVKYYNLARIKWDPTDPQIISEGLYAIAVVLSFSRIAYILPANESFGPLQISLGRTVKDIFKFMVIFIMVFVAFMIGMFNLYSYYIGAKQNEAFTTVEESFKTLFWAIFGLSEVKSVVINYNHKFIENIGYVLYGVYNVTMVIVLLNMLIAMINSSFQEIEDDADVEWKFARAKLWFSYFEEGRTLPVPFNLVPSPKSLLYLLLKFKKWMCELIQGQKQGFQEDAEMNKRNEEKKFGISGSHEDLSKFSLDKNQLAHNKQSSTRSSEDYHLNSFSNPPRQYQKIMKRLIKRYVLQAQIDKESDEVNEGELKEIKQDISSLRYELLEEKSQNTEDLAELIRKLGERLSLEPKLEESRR
TRPC4 inh: inhibitors of mouse TRPC4 channel; HEK293 TRPC4beta/mu-opioid, DAMGO-evoked Fluo4 calcium flux; stronger effect = lower value; 0.39% of 300,000 active; Q9QUQ5; B-score at 10 µM;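 active = B-score over 3 SD under the library average, no early fluorescence shift, positive overall ratio signal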
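Material: HEK293 cells with stable TRPC4beta plus mu-opioid receptor expression / Probe or stimulus: DAMGO in two steps, submaximal then maximal / Compound: single concentration per test compound / Technique: kinetic Fluo4 fluorescence imaging of calcium influx / Read-out: per-well B score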
TRPC6 inh: mouse TRPC6 channel inhibition; Q61143; HEK293-TRPC6, membrane potential dye, ACh-evoked depolarization; stronger effect = lower value; B-score at 10 µM; 1.1% of 310,000 active; AID 2553;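 active = B-score under library mean minus 3 SD, initial fluorescence not abnormally high, positive integrated signal ratio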;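 also: B-score derived from integrated fluorescence ratio over the kinetic read; more negative B-score means stronger inhibition of depolarization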
TRPC4 agonist: activators of mouse TRPC4 channel | 0.49% of 310,000 active | HEK293 TRPC4beta/mu-opioid, Fluo4 calcium fluorescence; stronger effect = higher value | Q9QUQ5 | AID 2237 | B-score at 10 µM;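 active = B-score above 5 SD of library B-scores, and initial fluorescence ratio not above library mean plus 5 SD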;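 also: positive B-score marks a calcium rise read as TRPC4 activation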
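Material: HEK293 stable line with TRPC4beta plus mu-opioid receptor; technique: Fluo4 calcium-sensitive dye fluorescence, kinetic, 1 Hz baseline; timing: Fluo4 dye loading 45 min at room temperature, 110 s recording; controls: assay buffer as low control, maximal DAMGO as high control; read-out: integrated baseline-normalised fluorescence ratio, converted to per-well B score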
HEK293 TRPC6 ctr: parental HEK293 nonspecific activity of TRPC6 modulators; membrane potential dye fluorescence; 51% of 2,400 active; membrane potential signal change, % at 10 µM; shares compounds with TRPC6 inh;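 active = membrane potential signal moves up or down beyond 5 SD from buffer-only wells, on both duplicate plates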
HEK293 MPD ctr 2: second counter-screen for TRPC6 modulators: effect in parental HEK293 cells; shares compounds with TRPC6 inh; membrane potential dye fluorescence; after compound, maximal acetylcholine stimulation; inhibition, % at 10 µM; 14% of 2,400 active; AID 488926;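 active = membrane potential signal drops by more than 5 SD from the mean control signal, in both duplicate plates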;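 also: plate controls were acetylcholine ECmax control wells for no effect and buffer only wells for full effect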
TRPC4 ctr mod: mouse TRPC4 off-target activity of TRPC6 modulators. shares compounds with TRPC6 inh. HEK293 TRPC4/mu-opioid, membrane potential fluorescence. percent change from control (negative = decrease, positive = increase), % at 10 µM. 69% of 2,400 active. AID 488927;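 active = membrane potential signal moved up or down beyond 5 SD of buffer control wells, in both duplicate plates, actives on both sides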;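 also: plate controls were assay buffer wells for no effect and DAMGO maximal-effect wells for full effect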
TRPC4 ctr inh 2: second selectivity test of TRPC6 modulators against mouse TRPC4. 55% of 2,400 active. shares compounds with TRPC6 inh. HEK293 TRPC4/mu-opioid, membrane potential dye fluorescence; stimulated with maximal-effect DAMGO. AID 488928. inhibition, % at 10 µM;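 active = drop in membrane potential signal beyond 5 SD of the control wells in both duplicate plates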;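 also: TRPC4 counter screen for TRPC6 hits run under conditions tuned for TRPC6 not TRPC4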
TRPC6 block conf: mouse TRPC6 inhibitor confirmation. shares compounds with TRPC6 inh. HEK293-TRPC6, membrane potential dye, ACh-evoked depolarization. inhibition, % at 10 µM. 43% of 3,300 active. AID 488960;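 active = fluorescence ratio falls more than 5 SD below the full-stimulation control mean, in both duplicate runs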;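 also: integrated fluorescence ratio of peak minus minimum over baseline after agonist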
TRPC6 act conf: mouse TRPC6 activator confirmation. HEK293-TRPC6 membrane potential dye fluorescence, FDSS. shares compounds with TRPC6 inh. 11% of 2,800 active. activation, % at 10 µM;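 active = ratio signal rise beyond 5 SD above unstimulated control wells' mean, seen in both duplicate runs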;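 also: plate controls were buffer EC0 wells for no effect and acetylcholine ECmax response for full effect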
Starred values were filed as active, the others as inactive. In the library only some 2.3% were active in any assay of this set; here they are far more common.

CCCCN(C)CCCNC(=O)CN1C(=O)COc2ccc(S(=O)(=O)N3CCOCC3)cc21 was read as TRPC4 potent inactive, TRPC6 activator inactive, TRPC4 inh inactive, TRPC6 inh -5.4*, TRPC4 agonist inactive, HEK293 TRPC6 ctr inactive, HEK293 MPD ctr 2 inactive, TRPC4 ctr mod inactive, TRPC4 ctr inh 2 inactive, TRPC6 block conf inactive and TRPC6 act conf inactive.
For CSc1ccc(CN(C)Cc2cc(=O)oc3c(C)c(C)ccc23)cc1 the results were TRPC4 potent inactive, TRPC6 activator inactive, TRPC4 inh inactive, TRPC6 inh inactive and TRPC4 agonist inactive.
Screening COc1ccc(OC)c(Nc2c3ccccc3nc3ccccc23)c1 returned TRPC4 potent inactive, TRPC6 activator inactive, TRPC4 inh -6*, TRPC6 inh -6*, TRPC4 agonist inactive, HEK293 TRPC6 ctr -182%*, HEK293 MPD ctr 2 inactive, TRPC4 ctr mod -30%*, TRPC4 ctr inh 2 70%*, TRPC6 block conf 53%* and TRPC6 act conf inactive.
N=c1c(C(=O)NC2CCCC2)cc2c(=O)n3ccccc3nc2n1C1CCCC1 was read as TRPC4 potent inactive, TRPC6 activator inactive, TRPC4 inh inactive, TRPC6 inh -11*, TRPC4 agonist inactive, HEK293 TRPC6 ctr -144%*, HEK293 MPD ctr 2 62%*, TRPC4 ctr mod -31%*, TRPC4 ctr inh 2 58%*, TRPC6 block conf 56%* and TRPC6 act conf inactive.
`CS(=O)(=O)N(CC(=O)NCc1ccccc1Cl)C1CCCCC1` gave TRPC4 potent inactive, TRPC6 activator inactive, TRPC4 inh inactive, TRPC6 inh -6.5*, TRPC4 agonist inactive, HEK293 TRPC6 ctr 134%*, HEK293 MPD ctr 2 inactive, TRPC4 ctr mod 22%*, TRPC4 ctr inh 2 inactive and TRPC6 block conf inactive.
`Oc1ccc(O)c(-c2cnns2)c1` gave TRPC4 potent inactive, TRPC6 activator inactive, TRPC4 inh inactive, TRPC6 inh inactive and TRPC4 agonist inactive.
For Nc1nc(SCC(=O)N2CCCc3ccccc32)[nH]c(=O)c1-c1ccccc1 the results were TRPC4 potent inactive, TRPC6 activator inactive, TRPC4 inh inactive, TRPC6 inh -6.5*, TRPC4 agonist inactive, HEK293 TRPC6 ctr 180%*, HEK293 MPD ctr 2 inactive, TRPC4 ctr mod 34%*, TRPC4 ctr inh 2 inactive and TRPC6 block conf inactive.
Screening CCCCN(CCCC)CCNC(=O)CN1C(=O)CSc2ccc(S(=O)(=O)N3CCOCC3)cc21 returned TRPC4 potent inactive, TRPC6 activator inactive, TRPC4 inh inactive, TRPC6 inh inactive and TRPC4 agonist inactive.
`CCOC(=O)c1sc2ncnc(N3CCN(CC)CC3)c2c1C` gave TRPC4 potent inactive, TRPC6 activator inactive, TRPC4 inh inactive, TRPC6 inh -5.5*, TRPC4 agonist inactive, HEK293 TRPC6 ctr -128%*, HEK293 MPD ctr 2 inactive, TRPC4 ctr mod -21%*, TRPC4 ctr inh 2 41%*, TRPC6 block conf inactive and TRPC6 act conf inactive.
COc1cccc2c1nc(C)c1cc(C)oc12 was read as TRPC4 potent inactive, TRPC6 activator inactive, TRPC4 inh inactive, TRPC6 inh -5.8*, TRPC4 agonist inactive, HEK293 TRPC6 ctr -316%*, HEK293 MPD ctr 2 inactive, TRPC4 ctr mod -54%*, TRPC4 ctr inh 2 42%*, TRPC6 block conf inactive and TRPC6 act conf inactive.
For CCCCOc1ccc(S(=O)(=O)N2CCCCCC2)cc1 the results were TRPC4 potent inactive, TRPC6 activator inactive, TRPC4 inh inactive, TRPC6 inh -5.6*, TRPC4 agonist inactive, HEK293 TRPC6 ctr inactive, HEK293 MPD ctr 2 inactive, TRPC4 ctr mod inactive, TRPC4 ctr inh 2 inactive, TRPC6 block conf 46%* and TRPC6 act conf inactive.
For CN1CCN(c2nc(-c3ccccc3)c3cc(Cl)ccc3n2)CC1 the results were TRPC4 potent inactive, TRPC6 activator inactive, TRPC4 inh inactive, TRPC6 inh inactive and TRPC4 agonist inactive.
COc1cc(C[C@@H](CO)[C@H](CO)Cc2ccc(O)c(OC)c2)ccc1O was read as TRPC4 potent inactive, TRPC6 activator inactive, TRPC4 inh inactive, TRPC6 inh inactive and TRPC4 agonist inactive.
COc1cccc(/C=N/n2nnnc2N)c1OCC#N was read as TRPC4 potent inactive, TRPC6 activator inactive, TRPC4 inh inactive, TRPC6 inh inactive and TRPC4 agonist inactive.
